High-throughput results from PubChem BioAssay.
Sampled rows, rich in hits. Any-hit rate of the full collection: about 1.9%.
PGC1a acetyl inh – lowers PGC1a acetylation signal in U2OS cells | AlphaScreen anti-acetyl-lysine; with virally co-expressed GCN5 acetyltransferase | inhibition, % at 15.6 µM | actives 0.17% (n = 350,000);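 active = every replicate shows inhibition of at least 40%; inconclusive = mean inhibition at least 40% but some replicate below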
FN deposit inh – fibronectin deposition inhibition; AH1F fibroblasts, Alexa488-fibronectin deposition fluorescence, overnight; inhibition, % at 12.6 µM; actives 0.086% (n = 350,000); AID 743247;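 active = mean inhibition across replicates of 30% or more, regardless of how many single replicates reach that level; inconclusive = mean under 30% yet at least half of replicates reach 30%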
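test system = AH1F fibroblasts assembling fluorescent fibronectin matrix | quantity = 10000 AH1F cells per well | buffer or medium = DMEM plus 2% serum, read in PBS | doses = single dose, pinned | incubation = 1 h cell attachment, overnight exposure to compound and label | detection = fluorescence at 485 nm excitation, 525 nm emission | read-out basis = inhibition from reduced deposited-fibronectin fluorescence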
DENV2 CPE – protects cells from dengue virus 2 cytopathic effect. DENV2-infected cells, cytopathic effect rescue, plate reader. CPE inhibition, % at 9.99 µM. actives 1.7% (n = 350,000); in the data active = CPE inhibition above about 20%, passing the limit was not always enough; inconclusive = no clear call, values can overlap the other calls; tested in BHK-21 cells
Xi reactivation – reactivates the inactive X chromosome in mouse fibroblasts | XiGFP mouse fibroblasts, % GFP-positive cells imaging, 3 d; cells co-treated with 5-aza-dC sensitizer; scaled so ellipticine positive control = 100% | activation, % at 7.58 µM | actives 0.055% (n = 360,000);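 active = mean normalized replicate activation at least 10% and every replicate at or above 10%; inconclusive = only one of the two criteria met; inactive = mean below 10% and not all replicates reach 10%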
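assay system = SV40-immortalized XiGFP fibroblast cells, line 68-5-11 | buffer or medium = DMEM plus 5-aza-dC sensitizer | doses = single-point pinned compound dosing | times = 3-day compound exposure, then 15 min fixation at room temperature | benchmarks = positive control ellipticine, 6 µM final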
Cneo AK release – Cryptococcus neoformans lysis via adenylate kinase release; C. neoformans lysis, adenylate kinase release luminescence, 4 h; normalised: neutral wells 0, clomiphene wells 100; lysis activity, % at 15 µM; actives 0.2% (n = 360,000);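 active = mean lysis activity across replicates of at least 80%, whatever share of replicates individually reach that level; inactive = mean lysis activity below 80%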
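Test system: log-phase Cryptococcus neoformans yeast cells. Input: 5 × 10^6 yeast cells/mL. Medium: fresh YPD growth medium. Doses: single dose. Incubation: static 4 h at 37 °C with compound, 1 h detection. Measured by: luminescent adenylate kinase detection reagent. Read-out: signal increase indicating cell lysis. Benchmarks: Clomiphene.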
CFTR F508del cor – CFTR F508del correction in bronchial cells | AID 720511 | activity (quench increase), % at 7.58 µM | CFBE cells, YFP halide quenching; stimulated with forskolin plus potentiator P3; % fluorescence drop versus neutral controls | actives 0.36% (n = 350,000);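 active = mean added fluorescence quench of at least 8% versus neutral control, with both replicates also reaching 8%; inconclusive = only one of the mean or replicate conditions met; inactive = mean below 8% and not both replicates reaching 8%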;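 also: cells transiently co-express mutant CFTR-F508del with the halide-sensitive YFP; corrector assay measuring rescue of mutant channel to the surface after 24 h compound exposure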
Of the large screens only hits and unclear results are named; the others gave an inactive call.

Cc1ccc(NC(=O)c2ccc(S(=O)(=O)N3CC(C)CC(C)C3)cc2)cc1S(=O)(=O)N1CCOCC1 (configuration not stated)	DENV2 CPE 45.6 (no result: PGC1a acetyl inh)
COc1ccc(NC(=O)c2cc(C3CC3)on2)c(OC)c1	CFTR F508del cor 8.2
Cc1noc(C)c1NC(=O)N(C)C[C@@H]1Oc2c(NC(=O)Nc3ccc4c(c3)OCO4)cccc2C(=O)N([C@H](C)CO)C[C@@H]1C	none (no result: FN deposit inh)
CCC(=O)N(C)C[C@H]1Oc2cc(C#C[C@@H](C)O)ccc2S(=O)(=O)N([C@H](C)CO)C[C@@H]1C	none (no result: PGC1a acetyl inh, DENV2 CPE, Cneo AK release, CFTR F508del cor)
CCN1[C@@H]2c3ccc(-c4ccccc4)c(=O)n3C[C@H]1[C@H](CO)[C@H]2C(=O)NCCCN1CCOCC1	DENV2 CPE inconclusive (no result: PGC1a acetyl inh, FN deposit inh, CFTR F508del cor)
COCCOC(=O)N1C(=O)[C@@]2(c3cc(C#CC4=CCCCC4)ccc31)[C@H](C(=O)NC[C@H](O)c1ccccc1)[C@H]1C(=O)O[C@H](c3ccccc3)[C@H](c3ccccc3)N1[C@@H]2c1ccc(O)cc1	none (no result: PGC1a acetyl inh, FN deposit inh, Xi reactivation)
COc1ccc(-c2ccc3oc(-c4ccc(OC)cc4)c(C#CCO)c3c2)cc1	CFTR F508del cor 9.3 (no result: PGC1a acetyl inh)
NC(c1csc(NC(=O)Nc2cccc(Cl)c2)n1)C1CCCCC1 (configuration not stated)	DENV2 CPE 112
C[C@H](NC(=O)[C@@H]1CCCN1C(=O)OC(C)(C)C)c1ccccc1	DENV2 CPE 76 (no result: PGC1a acetyl inh, Cneo AK release)
Cc1ccc(OCC(=O)NCCCNC(=O)c2cnccn2)cc1C	DENV2 CPE inconclusive (no result: PGC1a acetyl inh)
O=C(C[C@@H]1CC[C@@H]2[C@H](COC[C@H](O)CN2S(=O)(=O)c2cccc(Cl)c2)O1)NCc1ccncn1	none
CCCCc1nc2cc(C(=O)NCc3nccn3CC)ccc2o1	DENV2 CPE inconclusive
Cc1ccc(O)c(/C=N/NC(=O)CN2CCCC2)c1	PGC1a acetyl inh 83.6
COc1ccc(NC(=O)Nc2ccc3c(c2)C(=O)N([C@H](C)CO)C[C@@H](C)[C@H](CN(C)S(C)(=O)=O)OCCCC[C@@H](C)O3)cc1	none (no result: FN deposit inh)
COCc1cn(CC[C@H]2CC[C@@H](NC(=O)Nc3ccc(Cl)cc3)[C@H](CO)O2)nn1	none (no result: FN deposit inh)
CC(C)NC(=O)Nc1cccc2c1O[C@H](CN(C)C(=O)Nc1ccc3c(c1)OCO3)[C@H](C)CN([C@H](C)CO)C2=O	none (no result: FN deposit inh)
CC(C)NC(=O)Nc1ccc2c(c1)C(=O)N([C@@H](C)CO)C[C@@H](C)[C@H](CN(C)C(=O)Cc1ccccc1)OCCCC[C@@H](C)O2	Cneo AK release 95
COc1ccc(-c2cnc3n2CCCCC3)cc1	DENV2 CPE 44
C[C@@H]1CN([C@H](C)CO)C(=O)c2cc(-c3ccc(F)cc3)cnc2O[C@@H]1CN(C)Cc1ccc(F)cc1	none (no result: DENV2 CPE, Cneo AK release)
C/C(=N\NC(=O)c1ccc(Cn2cc([N+](=O)[O-])cn2)o1)c1cccc(NC(=O)C(C)C)c1	DENV2 CPE 27.6 (no result: PGC1a acetyl inh, Cneo AK release, CFTR F508del cor)
O=S(=O)(c1ccc(Cl)s1)N1CCN(Cc2ccccc2)CC1	none (no result: FN deposit inh, DENV2 CPE, Xi reactivation, CFTR F508del cor)
O=C(C[C@H]1CC[C@H]2[C@@H](COC[C@@H](O)CN2C(=O)Nc2ccc(Cl)cc2)O1)N1CCCCC1	Cneo AK release 87
COc1cc2cc(CCCOC(=O)CCC(=O)O)oc(=O)c2cc1OC	DENV2 CPE 28.1
O=C(C1CCOCC1)N1C[C@H]2[C@@H](c3ccccc31)[C@@H](CO)N2C(=O)c1ccccc1	DENV2 CPE 96.8 (no result: FN deposit inh)
C[C@@H]1CN([C@@H](C)CO)C(=O)c2cccc(NS(=O)(=O)c3ccc(Cl)cc3)c2O[C@@H]1CN(C)S(=O)(=O)c1ccc(F)cc1	none (no result: FN deposit inh, DENV2 CPE, Cneo AK release)
COC(=O)CCC(=O)OC1(C)C(=O)C2=CN(Cc3ccccc3)C(c3ccc(OC)cc3)=CC2=C(Br)C1=O (configuration not stated)	none (no result: PGC1a acetyl inh)
COc1ccc(C#Cc2ccc3c(c2)O[C@H](CN(C)C(=O)Nc2cccc(OC)c2)[C@H](C)CN([C@H](C)CO)S3(=O)=O)cc1	CFTR F508del cor 8.6
CC(C)NC(=O)N1C[C@@H]2[C@H](c3ccccc31)[C@@H](CO)N2C(=O)c1ccccc1	DENV2 CPE 29.1 (no result: FN deposit inh)
COC(=O)N1CCCCC1c1cc(C(=O)Nc2ccccc2Cl)no1 (configuration not stated)	DENV2 CPE 27.8
Cc1ccc(S(=O)(=O)N[C@@H]2CC[C@@H](CC(=O)N3CCC(Cc4ccccc4)CC3)O[C@@H]2CO)cc1	none (no result: FN deposit inh)
COc1ccc(S(=O)(=O)Nc2cccc3c2O[C@@H](CN(C)Cc2ccc(-c4ccccc4)cc2)[C@@H](C)CN([C@H](C)CO)C3=O)cc1	none (no result: FN deposit inh)
CCC(=O)Nc1ccc(NC(=S)NC(=O)c2oc3ccccc3c2C)cc1	none (no result: DENV2 CPE, CFTR F508del cor)
C[C@H](CO)N1C[C@H](C)[C@H](CN(C)Cc2ccc(C(=O)Nc3ccccc3N)cc2)Oc2c(NS(=O)(=O)c3cn(C)cn3)cccc2C1=O	DENV2 CPE 34 (no result: Cneo AK release)
CO[C@H]1CN(C)C(=O)c2ccc(NC(=O)C3CCC3)cc2OC[C@H](C)N(C)C[C@@H]1C	none (no result: PGC1a acetyl inh, Cneo AK release)
CO[C@@H]1CN(C)C(=O)c2cc(NS(=O)(=O)c3cccc(F)c3)ccc2OC[C@H](C)NC[C@@H]1C	none
CNc1cc(-c2ccc(O)cc2C)ncn1	DENV2 CPE 29
C[C@@H]1CCCCO[C@@H](CN(C)S(=O)(=O)c2cn(C)cn2)[C@@H](C)CN([C@@H](C)CO)C(=O)c2cc(NC(=O)Nc3ccccc3)ccc2O1	none
CCOc1cc(/C=N/NC(=O)C(N)=O)cc(Br)c1O	none (no result: PGC1a acetyl inh, Cneo AK release)
C[C@@H]1CN([C@@H](C)CO)C(=O)c2cc(NC(=O)c3ccccc3)ccc2O[C@@H](C)CCCCO[C@H]1CN(C)Cc1ccc(C(F)(F)F)cc1	DENV2 CPE 49 (no result: FN deposit inh)
CC(C)NC(=O)N(C)C[C@H]1Oc2c(NC(=O)C3CC3)cccc2C(=O)N([C@H](C)CO)C[C@H]1C	DENV2 CPE 42.2
C[C@H]1CCCCO[C@H](CN(C)C)[C@@H](C)CN([C@@H](C)CO)C(=O)c2cc(NS(=O)(=O)c3ccc(F)cc3)ccc2O1	none
O=C(NCC[C@H]1CC[C@H](NC(=O)C2CCCCC2)[C@H](CO)O1)Nc1ccc(Cl)cc1	none
O=C(CSc1nc(=O)n2ccccc2n1)N1CCCc2ccccc21	DENV2 CPE 67.6
O=C1/C(=C\c2cc(Cl)c(O)c(Cl)c2)SC(=S)N1Cc1ccccc1	CFTR F508del cor 28
CCc1nnc(NC(=O)CSc2nnc(-c3ccc(NS(=O)(=O)c4ccccc4)cc3)o2)s1	DENV2 CPE 26
CCCCNC(=O)Nc1nc2ccc(CC)cc2s1	FN deposit inh 34.0 (no result: PGC1a acetyl inh, Cneo AK release)
O=C(CN1CCOCC1)NCC[C@H]1CC[C@H](NC(=O)Cc2ccccn2)[C@@H](CO)O1	DENV2 CPE 24.4
CCn1ncc(/C=C/C(=O)Nc2c(C)nn(CC)c2C)c1C	none (no result: DENV2 CPE, Xi reactivation, CFTR F508del cor)
C[C@@H]1CN([C@@H](C)CO)C(=O)c2cc(-c3ccccc3)cnc2O[C@@H]1CN(C)Cc1ccccc1	FN deposit inh 38.5
